Measured values reported in ChEMBL document CHEMBL3603769, “1,5-Disubstituted benzimidazoles that direct cardiomyocyte differentiation from mouse embryonic stem cells” (2015).

Test: Induction of cardiomyogenesis in mouse ESC transfected with alpha-MHC at 0.78 to 12.5 uM treated on day 2 to 4 followed by cell reseeding in normal growth media on day 6, 8 measured on day 10 by GFP reporter gene assay relative to vehicle-treated control
Format: functional, Embryonic stem cell
How it was run: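 mESCs stably carrying αMHC-promoter eGFP, expanded feeder-free with LIF on poly-D-lysine (5 passages), then seeded about 1000 cells/well on gelatin in growth media without LIF. From day 2, compound added in equal volume of media at 2× final (0.78–12.5 μM; 50 mM DMSO stocks). Cultures kept at 37 °C, 5% CO2, fixed in paraformaldehyde on day 9 or 10 and DAPI-stained. αMHC-eGFP fluorescence imaged automatically and expressed as fold-change over DMSO-treated cells.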

First: c1ccc(-n2cnc3cc(NCc4cccs4)ccc32)cc1
Second: c1ccc(-n2cnc3cc(NCc4ccco4)ccc32)cc1
The “fold change (FC)” value of the first is lower: 0.75 for the first, 2.2 for the second.

Going from `Cc1nnc(Nc2ccc3c(c2)ncn3C)c2ccccc12` to `Cc1nnc(Nc2ccc3c(c2)ncn3C2CC2)c2ccccc12`, the “fold change (FC)” value falls from 1.6 to 0.9.

First: Nc1ccc2c(c1)ncn2-c1ccccc1
Second: CC(=O)Nc1ccc2c(c1)ncn2-c1ccccc1
The “fold change (FC)” value of the first is higher: 3 for the first, 1.2 for the second.

First: Cc1nnc(Nc2ccc3c(c2)nc(N)n3-c2ccccc2)c2ccccc12
Second: Cc1nnc(Nc2ccc3c(c2)nc(N(C)C)n3-c2ccccc2)c2ccccc12
The “fold change (FC)” value of the first is lower: 2.1 for the first, 3.7 for the second.

First: Cc1nnc(Nc2ccc3c(c2)ncn3-c2ccccc2)c2ccccc12
Second: Cc1nnc(Nc2ccc3c(c2)ncn3-c2ccccc2O)c2ccccc12
The “fold change (FC)” value of the first is higher: 9.6 for the first, 2.1 for the second.

First: COc1ccccc1-n1cnc2cc(Nc3nnc(C)c4ccccc34)ccc21
Second: Cc1nnc(Nc2ccc3c(c2)ncn3-c2ccccc2C(C)C)c2ccccc12
The “fold change (FC)” value of the first is lower: 4.3 for the first, 4.4 for the second.

Compared with `COc1cccc(-n2cnc3cc(Nc4nnc(C)c5ccccc45)ccc32)c1`, `COc1cccc(-n2cnc3cc(Nc4nnc(Cl)c5ccccc45)ccc32)c1` is lower in “fold change (FC)” value: 18.6 for the first, 6.7 for the second.

Going from `CCCc1ccc(-n2cnc3cc(Nc4nnc(C)c5ccccc45)ccc32)cc1` to `COc1ccc(-n2cnc3cc(Nc4nnc(C)c5ccccc45)ccc32)cc1`, the “fold change (FC)” value rises from 0.7 to 10.

Compared with `Cc1nnc(Nc2ccc3c(c2)ncn3-c2cccc(C(F)(F)F)c2)c2ccccc12`, `Cc1nnc(Nc2ccc3c(c2)ncn3-c2ccc(C(F)(F)F)cc2)c2ccccc12` is higher in “fold change (FC)” value: 0.5 for the first, 1.6 for the second.

Going from `Cc1nnc(Nc2ccc3c(c2)ncn3C2CCCCC2)c2ccccc12` to `Cc1nnc(Nc2ccc3c(c2)ncn3C2CCOCC2)c2ccccc12`, the “fold change (FC)” value falls from 3.3 to 1.6.

First: Cc1nnc(Nc2ccc3c(c2)ncn3-c2ccccn2)c2ccccc12
Second: Cc1nnc(Nc2ccc3c(c2)nnn3-c2ccccc2)c2ccccc12
The “fold change (FC)” value of the first is lower: 2.2 for the first, 3.1 for the second.

Compared with `Cc1nnc(Nc2ccc3c(c2)ncn3C2CCN(C)CC2)c2ccccc12`, `COc1ccccc1-n1cnc2cc(Nc3nnc(C)c4ccccc34)cnc21` is lower in “fold change (FC)” value: 4.4 for the first, 2.5 for the second.

First: COc1cccc(-n2cnc3cc(Nc4nncc5ccccc45)ccc32)c1
Second: COc1cccc(-n2cnc3cc(Nc4nnc(OC)c5ccccc45)ccc32)c1
The “fold change (FC)” value of the first is higher: 13.7 for the first, 7.1 for the second.

Compared with `COc1cccc(-n2cnc3cc(Nc4nnc(Cc5ccccc5)c5ccccc45)ccc32)c1`, `COc1cccc(-n2cnc3cc(Nc4nnc(-c5ccccc5)c5ccccc45)ccc32)c1` is lower in “fold change (FC)” value: 2 for the first, 1 for the second.

Compared with `COc1cccc(-n2cnc3cc(NCCc4ccccc4)ccc32)c1`, `COc1cccc(-n2cnc3cc(NCc4ccccc4OC)ccc32)c1` is higher in “fold change (FC)” value: 1.4 for the first, 1.7 for the second.

Going from `Cn1cccc1CNc1ccc2c(c1)ncn2-c1ccccc1` to `Clc1ncccc1CNc1ccc2c(c1)ncn2-c1ccccc1`, the “fold change (FC)” value falls from 1.6 to 1.4.

Compared with `Brc1ccc(CNc2ccc3c(c2)ncn3-c2ccccc2)s1`, `FC(F)(F)c1ccc(CNc2ccc3c(c2)ncn3-c2ccccc2)cn1` is lower in “fold change (FC)” value: 3.1 for the first, 2.9 for the second.

Going from `c1ccc(-c2ccc(CNc3ccc4c(c3)ncn4-c3ccccc3)cn2)cc1` to `c1ccc(CN2CCC(CNc3ccc4c(c3)ncn4-c3ccccc3)CC2)cc1`, the “fold change (FC)” value rises from 3 to 4.3.

Going from `COc1cccc(-n2cnc3cc(NC(=O)c4ccccn4)ccc32)c1` to `COc1cccc(Nc2ccc3c(c2)ncn3-c2ccccc2OC)c1`, the “fold change (FC)” value rises from 1.7 to 3.8.

Compared with `COc1ccccc1-n1cnc2cc(Nc3ccc4ccccc4c3)ccc21`, `COc1ccccc1-n1cnc2cc(Nc3ccccc3)ccc21` is lower in “fold change (FC)” value: 3.1 for the first, 0.7 for the second.

First: COc1ccccc1-n1cnc2cc(Nc3ncccn3)ccc21
Second: COc1ccccc1-n1cnc2cc(Nc3ccccn3)ccc21
The “fold change (FC)” value of the first is lower: 1.1 for the first, 1.5 for the second.

First: c1ccc(-n2cnc3cc(Nc4cnccn4)ccc32)cc1
Second: c1ccc(-n2cnc3cc(Nc4cccnc4)ccc32)cc1
The “fold change (FC)” value of the first is lower: 2.4 for the first, 7.8 for the second.

Compared with `Cc1cccc(-n2cnc3cc(Nc4ccc(C)nn4)ccc32)c1`, `Cc1nnc(Nc2ccc3c(ccn3-c3ccccc3)c2)c2ccccc12` is lower in “fold change (FC)” value: 7.9 for the first, 2 for the second.

Test: Induction of cardiomyogenesis in mouse ESC transfected with alphaMHC-eGFP at 3 uM treated on day 2 to 4 followed by cell reseeding in normal growth media on day 6 and 8 measured on day 12 by alpha-Actinin Alexa568-based immunohistochemical analysis relative to vehicle-treated control
Format: functional, Embryonic stem cell
How it was run: (§1)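 αMHC-eGFP mESCs dosed at 3 or 6 μM on days 2 and 4, then fixed at day 10 or 12 in 4% paraformaldehyde for 40 min at room temperature. Cells were permeabilized and blocked 30 min in PBS with 10% horse serum and 0.2% Triton X-100. Staining used mouse anti-α-actinin (1:200, 60 min) then donkey anti-mouse Alexa568 (1:400, with DAPI, 60 min). Integrated Alexa568 intensity was reported relative to DMSO vehicle.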

With `Cc1nnc(Nc2ccc3c(c2)ncn3-c2ccccc2)c2ccccc12` the “fold change (FC)” value was 10.

Test: Induction of cardiomyogenesis in mouse ESC transfected with alpha-MHC at 3 uM treated on day 2 to 4 followed by cell reseeding in normal growth media on day 6, 8 measured on day 12 by GFP reporter gene assay relative to vehicle-treated control
Format: functional, Embryonic stem cell
How it was run: (§2)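 αMHC-eGFP mESCs seeded in growth media without LIF, dosed at 3 or 6 μM on days 2 and 4, and fed growth media on days 6 and 8. Cultures were then fixed in 4% paraformaldehyde. Integrated intensity of αMHC-eGFP fluorescence was measured by automated imaging as fold increase over DMSO vehicle. nsRED autofluorescence was subtracted.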

With `Cc1nnc(Nc2ccc3c(c2)ncn3-c2ccccc2)c2ccccc12` the “fold change (FC)” value was 10.

Test: Induction of cardiomyogenesis in mouse ESC transfected with alphaMHC-eGFP at 6 uM treated on day 2 to 4 followed by cell reseeding in normal growth media on day 6 and 8 measured on day 12 by alpha-Actinin Alexa568-based immunohistochemical analysis relative to vehicle-treated control
Format: functional, Embryonic stem cell
How it was run: as §1

For `Cc1nnc(Nc2ccc3c(c2)ncn3-c2ccccc2)c2ccccc12`, the “fold change (FC)” value was 20.

Test: Induction of cardiomyogenesis in mouse ESC transfected with alpha-MHC at 6 uM treated on day 2 to 4 followed by cell reseeding in normal growth media on day 6, 8 measured on day 12 by GFP reporter gene assay relative to vehicle-treated control
Format: functional, Embryonic stem cell
How it was run: as §2

In the case of `Cc1nnc(Nc2ccc3c(c2)ncn3-c2ccccc2)c2ccccc12`, the “fold change (FC)” value is reported as 20.
